CHT block: inhibitors of human choline transporter CHT; CHT-expressing cells, membrane potential dye, choline response; active compounds read low; B-score at 10 µM; actives 0.86% (n = 310,000);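 active means B-score over 3 SD under the library average, and starting fluorescence ratio not unusually high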;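 further: choline stimulus applied at its EC90 after an EC20 pre-addition; B-score computed on integrated fluorescence ratio after choline addition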
Target sequence (Q9GZV3 whole entry, looked up): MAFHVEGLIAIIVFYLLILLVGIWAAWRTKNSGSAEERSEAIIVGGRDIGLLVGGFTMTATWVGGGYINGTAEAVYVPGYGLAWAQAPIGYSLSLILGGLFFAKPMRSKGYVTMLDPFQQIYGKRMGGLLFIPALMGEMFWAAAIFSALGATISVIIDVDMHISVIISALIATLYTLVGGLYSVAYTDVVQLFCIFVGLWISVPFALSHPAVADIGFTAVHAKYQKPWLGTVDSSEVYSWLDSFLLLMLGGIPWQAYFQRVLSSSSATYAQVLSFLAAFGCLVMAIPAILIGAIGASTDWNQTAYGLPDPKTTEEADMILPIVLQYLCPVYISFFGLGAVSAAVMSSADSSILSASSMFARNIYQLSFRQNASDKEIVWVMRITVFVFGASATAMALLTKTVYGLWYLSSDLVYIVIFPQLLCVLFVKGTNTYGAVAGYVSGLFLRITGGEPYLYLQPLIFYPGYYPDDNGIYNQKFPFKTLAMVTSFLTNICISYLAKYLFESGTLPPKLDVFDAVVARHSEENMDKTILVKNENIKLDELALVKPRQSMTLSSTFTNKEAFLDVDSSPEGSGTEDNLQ
ANO1 block: inhibitors of mouse TMEM16A calcium-activated chloride channel. Q8BHY3. HEK293 TMEM16A/YFP iodide influx fluorescence, ionomycin. normalized B-score (activity score, 25-100; higher = stronger inhibition) at 10 µM. actives 1.2% (n = 310,000). AID 588511;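 active means ratio plate-corrected score three or more library SD toward inhibition, starting fluorescence score within five deviations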;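 further: score derived from kinetic fluorescence span divided by baseline fluorescence per well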
IMP-1 inhibitor: inhibitors of Pseudomonas aeruginosa IMP-1 metallo-beta-lactamase; purified IMP-1, nitrocefin hydrolysis, epi-absorbance fluorescence; inhibition, % at 5.6 µM; actives 0.45% (n = 290,000);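 active means inhibition above the mean plus 3 SD of all compounds in the same screening run, cut at about 4.5% in these data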;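 further: 0% = IMP-1 with DMSO and 100% = DMSO wells lacking enzyme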
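system = purified recombinant IMP-1 beta-lactamase | amount = 0.2 nM IMP-1, as dispensed | medium = HEPES buffer pH 7.1 with ZnSO4 and Brij 35 | times = 25 °C, 15 min preincubation, 25 min reaction | detection = plate fluorescence quenching by hydrolysis product, ex 480/em 530 nm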
CHT allo act: allosterically activates the human high affinity choline transporter; actives 0.49% (n = 310,000); B-score at 10 µM; Q9GZV3; CHT-expressing cells, membrane potential dye, choline EC20; active compounds read high; LV-AA mutant CHT in HEK293 cells; AID 488977;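 active means initial fluorescence not abnormally high and integrated response B-score, plate-corrected, over 3 SD above library mean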
VIM-2 inhibitor: inhibitors of Pseudomonas aeruginosa VIM-2 metallo-beta-lactamase | purified VIM-2, nitrocefin hydrolysis, epi-absorbance fluorescence | inhibition, % at 5.6 µM | actives 0.89% (n = 290,000);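 active means inhibition above the mean of all tested compounds plus 3 SD, cutoff set per screening run, cut at about 7.5% in these data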;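 further: red hydrolysis product quenches plate fluorescence so inhibitors raise well fluorescence; 0% = enzyme with DMSO and 100% = DMSO without enzyme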
ANO1 activ: activators or potentiators of mouse TMEM16A chloride channel | HEK293 TMEM16A/YFP-H148Q/I152L, iodide quench fluorescence; active compounds read low | actives 0.3% (n = 340,000) | B-score at 10 µM | Q8BHY3;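 active means fluorescence-ratio B-score plate-corrected deviation score at least 3 library SD below zero, with starting fluorescence score within 5 deviations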;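 further: channel opened by trigger with iodide after compound preincubation; score built on the fluorescence ratio of max minus min over baseline; more negative score means more quench and so TMEM16A activation or potentiation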
CHT inh conf: confirmation of human choline transporter CHT inhibitors | shares compounds with CHT block | CHT-expressing cells, choline membrane potential dye; LV-to-AA substituted CHT, HEK293 cells | CHT activity remaining % of control (active compounds read low), % at 10 µM | actives 70% (n = 2,400) | AID 493221;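 active means choline transporter activity left, mean of duplicates at 10 µM, below buffer-only control mean minus 3 SD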;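 further: depolarization triggered by choline at its EC90 following an EC20 pre-addition; 0% = hemicholinium-3 full block and 100% = buffer-only control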
HEK293 CHT ctr: CHT inhibitor counter-screen hit in parental HEK293 cells; actives 4% (n = 2,400); shares compounds with CHT block; membrane potential ratio readout (active if shifted either direction beyond buffer ±3SD; no single direction) at 10 µM; membrane potential dye, choline response; active = decrease or increase beyond buffer ±3SD;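 further: parental cells lack the transporter so any hit is non-specific; ratio is peak minus trough fluorescence over baseline after EC90 choline challenge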
Starred values were filed as active, the others as inactive; i = inactive; · = no result given. Only some compounds are listed: those with a hit (about 3.4% of all), similar ones and a draw of the others.

SMILES | CHT block | ANO1 block | IMP-1 inhibitor | CHT allo act | VIM-2 inhibitor | ANO1 activ | CHT inh conf | HEK293 CHT ctr
COc1ccccc1C(c1c(O)nc(SC)[nH]c1=O)c1c(O)nc(SC)[nH]c1=O | i | i | · | i | · | i | i | i
CC(C)CCC1(CCO)C(=O)N=C(N)NC1=O (configuration not stated) | · | · | · | · | · | i | · | ·
Cc1ccc(N2NC(=O)/C(=C\c3cc4c(cc3[N+](=O)[O-])OCO4)C2=O)cc1C | -5.03* | i | -3.5 | i | -2.2 | i | 42.3%* | i
CCc1nc2ccccc2c(C(=O)OCC(=O)N(C)Cc2ccccc2)c1C | · | · | · | · | · | i | · | ·
COc1cc(N)c(Cl)cc1C(=O)OCC(=O)N1c2ccccc2NC(=O)C1(C)C | · | · | · | · | · | i | · | ·
Cc1ccc2nsnc2c1S(=O)(=O)N1CCN(CCc2ccccc2)CC1 | -11.4* | i | -1.7 | i | 1.3 | i | 40.9%* | i
CC1CCCC2(C1)NC(=S)N(c1ccccc1)N2 (configuration not stated) | i | i | -1.1 | i | -0.5 | i | · | ·
CC(C)(C)NC(=O)c1ccc(COc2ccc(Cl)cc2Cl)o1 | i | i | -2.0 | i | -1.0 | i | · | ·
CCOC(=O)N1CCN(C(=O)CNS(=O)(=O)c2cccs2)CC1 | i | i | -3.4 | i | -2.1 | i | · | ·
O=c1c2cc(NC(=S)NC3CCCCC3)ccc2nc2n1CCCCC2 | -5.41* | i | -2.0 | i | -2.3 | i | 58.5%* | i
Cc1nn2c(-c3ccc(F)cc3)ccnc2c1Br | i | i | -1.8 | i | 6.0 | i | · | ·
C#CC[N+](CC)(CC)CC#Cc1ccccc1 | -7.72* | i | 0.7 | i | 0.0 | i | 34.6%* | i
Cc1ccc(-c2csc3ncnc(N4CCN(C)CC4)c23)cc1C | -11.1* | i | -4.7 | i | -1.6 | i | 48.4%* | i
O=C(CNC(=O)c1ccc(Br)o1)NCc1ccc(F)cc1 | i | i | -1.9 | i | -1.1 | i | · | ·
Cc1ccc(CSc2nnc(CCNC(=O)OC(C)(C)C)o2)cc1 | -5.34* | i | -2.6 | i | -3.6 | i | 68.5%* | i
CCOc1ccc(/C=C/C(=O)Oc2ccc(OC)cc2)cc1 | i | i | -3.2 | i | -2.9 | i | · | ·
O=C(COC(=O)Cc1cccs1)Nc1ccccc1Cl | -5.49* | i | -1.8 | i | -1.7 | i | i | i
CN1CCC(=O)N(CCSc2ccccc2)CC1 | i | i | -1.8 | i | -1.6 | i | · | ·
CC(C)(C)N/N=C/c1cc(Cl)cc([N+](=O)[O-])c1O | -5.85* | i | -1.2 | i | -1.9 | i | 58.6%* | i
COc1ccc(C2C3=C(N=C4SCC(=O)N42)c2ccccc2CC3)cc1 (configuration not stated) | i | i | 0.9 | i | 2.3 | i | · | ·
Fc1ccc(OCCOCCOc2cccc3[nH]ccc23)cc1 | -5.3* | i | -1.8 | i | -0.5 | i | i | i
CN(c1ccccc1)S(=O)(=O)c1nnc(NC(=O)C2CCCCC2)s1 | i | i | -3.7 | i | -2.8 | i | · | ·
Cc1ccc(S(=O)(=O)NCC(=O)NCC(=O)N(C)Cc2ccc3ccccc3c2)cc1C | i | i | -0.9 | i | -1.5 | i | · | ·
O=C(c1ccc(O)cc1)c1ccc(Cl)cc1 | -5.99* | i | -2.4 | i | -3.3 | i | 50.0%* | i
COc1ccccc1C(=O)Nc1ccc2c(c1)nc1n2CCN(C2CCCCC2)C1 | i | i | -2.6 | i | -0.8 | i | · | ·
SMILES | CHT block | ANO1 block | IMP-1 inhibitor | CHT allo act | VIM-2 inhibitor | ANO1 activ | CHT inh conf | HEK293 CHT ctr
CCOC(=O)CSC1=C(C#N)C(c2ccccc2)C(C(C)=O)=C(C)N1 (configuration not stated) | -5.7* | i | -0.5 | i | -1.4 | i | i | i
O=C(NC1CCCCC1)C(c1ccc2ncccc2c1)N(Cc1ccc2c(c1)OCO2)C(=O)c1cccs1 (configuration not stated) | -10.3* | i | -1.9 | i | -2.7 | i | 25.2%* | i
COc1ccc(S(N)(=O)=O)cc1C(=O)NC1CCCc2ccccc21 (configuration not stated) | i | i | -2.7 | i | 0.5 | i | · | ·
CC1CCCN(CCCNC(=O)c2ccc3c(c2)N(Cc2ccccc2F)C(=O)c2ccccc2S3(=O)=O)C1 (configuration not stated) | -7.12* | i | -4.9 | i | -8.5 | i | 34.6%* | i
C=C(C)CSc1nnc(CCCCCNC(=O)OC(C)(C)C)o1 | -5.99* | i | -4.0 | i | -2.7 | i | 68.2%* | i
C[C@@H](CSc1ccc(Br)cc1)CN1CC[C@H](C(C)(C)C)CCC1=O | · | · | · | · | · | i | · | ·
Nc1c(-c2ccccc2)nc(Cl)nc1-c1ccccc1 | i | i | -2.6 | i | -1.7 | i | · | ·
C=CCOC(=O)C1=C[C@@H](c2cn(C(C)=O)c3ccccc23)C[C@@H](OCCCCO)O1 | -5.27* | i | -3.4 | i | 0.4 | i | i | i
CCCn1c(SCC(=O)NC2CCCC2)nnc1-c1cccnc1 | i | i | -2.8 | i | -1.8 | i | · | ·
O=C(CCl)N(C1CCCC1)C1CCS(=O)(=O)C1 (configuration not stated) | -5.06* | i | 0.5 | i | -0.7 | i | i | i
Cc1nc(CSc2nc3[nH]ncc3c(=O)n2-c2ccccc2)cs1 | i | i | -4.1 | i | 0.9 | i | · | ·
COc1ccc(S(=O)(=O)CCC(=O)N2c3ccccc3CC2C)cc1 (configuration not stated) | i | i | -1.3 | i | -2.2 | i | · | ·
O=C(CSc1nccn1-c1ccc(F)cc1)NCc1ccc(F)cc1 | -5.26* | i | 1.6 | i | 2.1 | i | 53.1%* | i
COc1cc2c(cc1OC)-c1cc(NC3CCCCCCC3)nc(=O)n1CC2 | -7.59* | i | -2.0 | i | -1.8 | i | 26.6%* | i
CCN(CC1CCCO1)C(=O)CCc1nnc(CCc2ccc(OC)cc2)o1 (configuration not stated) | i | i | -5.2 | i | -3.5 | i | · | ·
CCOC(=O)N1CCN(C(=O)CCCn2c(=S)[nH]c3ccsc3c2=O)CC1 | -12* | i | -3.3 | i | -3.9 | i | 6.4%* | i
